# CHO parental Ca = counter-screen: ATP calcium response change in parental CHO cells; parental CHO-K1, ATP-induced calcium, Fluo-8 fluorescence; inhibition, % at 5.6 µM; actives 0.63% (n = 330,000);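 active = inhibition above that plate's mean sample inhibition plus 3 SD, cut at about 26% in these data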;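 also: 0% = ATP-challenged DMSO wells and 100% = DMSO wells without ATP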
#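 Material: parental CHO cells / Compound: single nominal dose of 5.6 µM per compound / Signal: Fluo-8 fluorescence / Replicates: singlicate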
# OX1R antag-1 = OX1R (human) antagonism; O43613; OX1R-expressing cells, FRET antagonist read-out; inhibition, % at 6.6 µM; actives 1.8% (n = 330,000); AID 485270; in the data active = inhibition mostly above about 38%, no sharp cut-off; inactive = mostly below about 40%;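 also: 0% = agonist challenge alone and 100% = reference antagonist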
# Target sequence (O43613 whole entry, looked up): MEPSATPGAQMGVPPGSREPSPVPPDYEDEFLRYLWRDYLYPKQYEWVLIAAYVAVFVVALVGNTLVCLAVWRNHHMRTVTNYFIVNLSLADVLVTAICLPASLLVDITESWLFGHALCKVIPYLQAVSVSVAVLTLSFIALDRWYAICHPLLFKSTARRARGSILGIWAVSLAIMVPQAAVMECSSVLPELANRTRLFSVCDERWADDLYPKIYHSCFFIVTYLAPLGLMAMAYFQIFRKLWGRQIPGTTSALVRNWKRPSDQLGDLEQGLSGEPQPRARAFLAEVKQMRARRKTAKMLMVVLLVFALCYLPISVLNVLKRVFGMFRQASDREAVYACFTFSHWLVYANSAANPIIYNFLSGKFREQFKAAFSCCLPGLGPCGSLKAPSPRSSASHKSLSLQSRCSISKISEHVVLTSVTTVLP
# NTR1 ag = agonists of human neurotensin receptor NTR1 | P30989 | NTR1-U2OS beta-arrestin-GFP spot imaging, agonist mode | activation, % at 20 µM | actives 0.17% (n = 330,000) | AID 493036;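 active = activation at or above 40% of the spot to cytoplasm intensity ratio, with at least 20 cells analyzed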;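 also: 0% = DMSO without peptide and 100% = 100 nM NTR1 peptide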
# TAAR1 antag = antagonists of human TAAR1 | Q96RJ0 | CHO RD-HGA16 TAAR1, Fluo-8 calcium fluorescence, antagonist | inhibition, % at 3 µM | actives 1.5% (n = 360,000);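 active = inhibition above a per-plate cutoff, the mean inhibition of test compounds on that plate plus 3 SD, cut at about 49% in these data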;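 also: 0% = DMSO plus EC80 beta-PEA response and 100% = DMSO alone without agonist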
#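 Test system: RD-HGA16 CHO cells with stable hTAAR1 and Gα16 / Probe or stimulus: EC80 β-phenethylamine stimulus / Times: seeding 17-24 h prior, 75-min 37 °C, 30-min RT dye loading / Detection: Fluo-8 calcium-sensitive fluorescence / Read-out basis: % inhibition scaled between DMSO and EC80 PEA controls / Repeats: singlicate, one well per test compound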
# TAAR1 agonist = human TAAR1 agonism. actives 0.99% (n = 360,000). activation, % at 3 µM. CHO RD-HGA16 TAAR1, Fluo-8 calcium fluorescence; vehicle wells 0%, saturating PEA agonist 100%. Q96RJ0;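 active = activation above the mean activation of all test compounds in the run plus 3 SD, cut at about 38% in these data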
#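 Test system: RD-HGA16 (CHO) cells co-expressing Gα16 and hTAAR1 | Doses: Single dose, 3 µM | Schedule: 17-24 h seeding, 75 min 37 °C dye, 30 min RT | Evaluation: % activation from peak over basal fluorescence ratio, DMSO-to-PEA scaled | Technique: Kinetic Fluo-8 calcium fluorescence | Benchmarks: Low control DMSO, high control PEA (EC100)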
# OX1R antag-2 = human HCRTR1 antagonism; CHO/OX1R cells, Fluo-8 calcium fluorescence, orexin A; O43613; actives 0.43% (n = 330,000); inhibition, % at 5 µM; AID 434989;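 active = inhibition above its plate's threshold, mean inhibition of all tested compounds on the plate plus 3 SD, cut at about 37% in these data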;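 also: 0% = orexin A challenge wells and 100% = SB-334867-A antagonist wells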
# OX1R Ca confirm = OX1R (human) antagonism, confirmed | shares compounds with OX1R antag-2 | CHO/OX1R cells, orexin A calcium Fluo-8 fluorescence | inhibition, % at 5 µM | actives 38% (n = 1,100); in the data active = inhibition above about 29%;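 also: 0% = agonist challenge alone and 100% = reference antagonist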
# CHO Ca counter = signal in parental CHO cells, OX1R antagonist counter-screen. shares compounds with OX1R antag-2. parental CHO-K1, ATP-induced calcium, Fluo-8 fluorescence. inhibition, % at 5.6 µM. actives 9.3% (n = 1,100). AID 492965;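 active = inhibition above a per-plate limit, the mean inhibition of that plate's test compounds plus 3 SD, cut at about 25% in these data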;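 also: 0% = ATP challenge with DMSO and 100% = DMSO without ATP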
# Active calls of the source: *; x = not tested or not shown. Sampled rows, rich in hits. Any-hit rate of the full collection: about 4%.
SMILES,CHO parental Ca,OX1R antag-1,NTR1 ag,TAAR1 antag,TAAR1 agonist,OX1R antag-2,OX1R Ca confirm,CHO Ca counter
Cc1ccc(NC(=O)NC2CC(=O)N(c3ccc4c(c3)OCCO4)C2)cc1F (stereo not drawn),-4,22,0,4,-2,-13,x,x
N=c1c(C(=O)NCCN2CCOCC2)cc2c(=O)n3ccccc3nc2n1CCc1ccccc1,-7,62*,4,-13,16,1,x,x
Cc1cccc2c1cnn2C(=O)CCC(=O)NCc1ccc(F)cc1,7,17,0,4,0,50*,1,4
COc1ccc(Cl)cc1NC(=O)c1[nH]nc(OC)c1[N+](=O)[O-],10,15,0,-11,4,105*,-1,-4
CCNC(=O)Nc1cc(S(=O)(=O)Nc2ccc(OC)cc2)ccc1N1CCOCC1,14,12,4,x,x,41*,36*,75*
COC(=O)[C@]12C[C@H](CC(=O)N3CCCC3)C(=O)N(Cc3ccc4c(c3)OCO4)C1=C[C@H](COCc1ccccc1)O[C@@H]2C,x,x,x,-18,-1,x,x,x
COc1cccc(C(=O)Nc2ccc(-n3nncc3C(C)(C)C)cc2)c1,-11,20,1,-5,3,-8,x,x
Cc1cccc(OCCCC(=O)NC2CCCCC2)c1,-6,17,2,-23,1,-9,x,x
CC(C)Oc1cccc(C(=O)C2CCCN(Cc3cnc(N4CCCC4)s3)C2)c1 (stereo not drawn),-16,8,3,-26,31,-44,x,x
COC(=O)c1cc2c(c3c4cc(F)ccc4n(S(=O)(=O)c4cccc(C)c4)c13)C(=O)N(C)C2,x,x,x,-25,-2,x,x,x
O=C(NCCCN1CCOCC1)C(=O)N/N=C/c1ccccc1,-4,15,-1,19,0,-5,x,x
CC(=O)c1cccc(NC(=O)COc2nsnc2N2CCOCC2)c1,0,12,0,4,7,-16,x,x
CCCC(=O)Nc1ccc(-c2nc3cc(C)c(C)cc3o2)cc1,0,13,5,11,8,45,6,9
Cc1cc(C)nc(SCC(=O)Nc2ccc(N3CCOCC3)c(Cl)c2)n1,22,55,0,-2,7,32,21,31*
CC(=O)c1cn(CCOc2ccc(F)cc2)c2ccccc12,17,27,1,28,7,48*,17,0
O=C(NC(CC1=CCCCC1)c1ccccc1)C(F)(F)F (stereo not drawn),x,x,x,3,-2,x,x,x
CCCN1CCCC[C@H]1C(=O)Nc1c(C)cccc1C,7,9,4,-1,0,-2,x,x
Cc1csc2c(N3CCN(C(=S)Nc4ccc(C(F)(F)F)cc4)CC3)ncnc12,10,25,11,38,47*,37,22,64*
NC(=O)CNC(=O)C1CCN(S(=O)(=O)c2ccc(-n3cnnn3)cc2)CC1,-1,12,1,-14,0,-8,x,x
Cc1ccnc(NS(=O)(=O)c2ccc(-n3cccn3)cc2)c1,-11,16,-1,-1,1,-8,x,x
C[C@H](CO)N1C[C@H](C)[C@@H](CN(C)Cc2ccc(Cl)c(Cl)c2)Oc2c(NC(=O)Cc3ccccc3)cccc2C1=O,22,16,19,71*,27,56*,4,-6
CC(C)(C)c1ccc(S(=O)(=O)N(CCCN2CCOCC2)Cc2cccs2)cc1,-20,21,2,16,5,103*,-10,-8
O=[N+]([O-])c1ccc(Nc2ccc3ccccc3c2)nc1,0,35,5,25,-2,46*,22,4
COc1ccc(Cl)cc1NC(=O)CSc1nc2[nH]ncc2c(=O)[nH]1,x,x,x,-8,4,x,x,x
Cc1cc(C)c(NC(=O)CNC(=O)COC(=O)Cc2ccccc2C)c(C)c1,-16,-1,-2,0,5,-13,x,x
SMILES,CHO parental Ca,OX1R antag-1,NTR1 ag,TAAR1 antag,TAAR1 agonist,OX1R antag-2,OX1R Ca confirm,CHO Ca counter
CCC1Oc2ccccc2N(CC(=O)NCCc2ccc(OC)c(OC)c2)C1=O (stereo not drawn),-18,30,-1,-6,11,-25,x,x
Cc1ccc(C(C(=O)NC2CCCCC2)N2CCC3(CC2)OCCO3)cc1 (stereo not drawn),-3,11,0,9,3,-21,x,x
COc1cc(/C=C/C(O)=C/C(=O)/C=C/c2ccc(O)cc2)ccc1O,25,4,0,81*,45*,48,18,18
O=c1[nH]nc(Cc2ccc(-c3ccccc3Cl)o2)c2ccccc12,24,64,1,1,18,47*,4,-6
O=c1ccc2cc3c([nH]c4ccc(Br)cc43)oc-2c1O,-6,33,1,11,38*,7,x,x
CC(C(=O)Nc1ccccc1F)N1CCN(S(=O)(=O)c2ccc(C(F)(F)F)cc2)CC1 (stereo not drawn),x,x,4,-13,4,x,x,x
CC(C)c1cc(C(=O)NNC(=S)NC2CCCCC2)cs1,-6,-10,0,-21,-1,-22,x,x
Cc1ccc(OCCNS(=O)(=O)c2ccc(N3CCCC3=O)cc2)cc1,16,26,-1,-1,4,18,x,x
CC(=O)Oc1ccc(N2C(=O)c3cccc4c([N+](=O)[O-])ccc(c34)C2=O)cc1,25,30,3,10,2,44*,35*,29*
Cc1cc(Cl)ccc1OCC(=O)NCc1ccncc1,-11,2,-1,4,12,-6,x,x
CCCOP(=O)(OCCC)C(Nc1ccc(C(C)C)cc1)c1ccc([N+](=O)[O-])cc1 (stereo not drawn),-6,2,6,26,5,55*,-2,-27
N/C(=N\OC(=O)C1CC1)c1ccc([N+](=O)[O-])s1,-2,56*,1,8,16,-13,x,x
O=C(CNc1cccc(S(=O)(=O)N2CCCC2)c1)Nc1ccc(C(F)(F)F)cc1,20,20,2,18,19,25,4,12
CCc1nc2ccccc2n(CC)c1=O,2,21,0,-11,-1,-14,x,x

# Bioassay records deposited in PubChem by several laboratories.
